System: Candida albicans
Assay: Growth inhibition of Candida albicans ATCC 90028 at 2 ug/ml incubated for 4 hrs at 35 degC by broth microdilution method relative to control
Type: functional
Details: ATCC 90028, 4 h, read-out: GI

SMILES	inhibition of growth at 2 µg/mL
CC(Cn1cnc2c1c(=O)n(C)c(=O)n2C)OC(=O)Nc1ccccc1 (centres undefined)	99.4%

System: Candida albicans
Assay: Growth inhibition of Candida albicans ATCC 90028 at 0.0625 ug/ml incubated for 4 hrs at 35 degC by broth microdilution method relative to control
Type: functional
Details: ATCC 90028, 4 h, read-out: GI

SMILES	inhibition of growth at 0.0625 µg/mL
CC(Cn1cnc2c1c(=O)n(C)c(=O)n2C)OC(=O)Nc1ccccc1 (centres undefined)	99.3%

System: Candida albicans
Assay: Growth inhibition of Candida albicans ATCC 90028 at 1 ug/ml incubated for 18 hrs at 35 degC by broth microdilution method relative to control
Type: functional
Details: ATCC 90028, 18 h, read-out: GI

SMILES	inhibition of growth at 1 µg/mL
CC(Cn1cnc2c1c(=O)n(C)c(=O)n2C)OC(=O)Nc1ccccc1 (centres undefined)	99.9%

System: Candida albicans
Assay: Fungicidal activity against Candida albicans ATCC 90028 assessed as log reduction in cell viability at 16 ug/ml after 48 hrs at 35 degC
Type: functional
Details: not given
Summary of the method: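 MFC assay on C. albicans ATCC 90028 following M27-A3, at the molar equivalent of 16 µg/mL. CFU of treated cells were compared with CFU of the untreated inoculum. Activity is given as lg R = lg CFU/mL control − lg CFU/mL treated, and lg R ≥3 was defined as fungicidal. Values are means of two independent experiments.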

SMILES	log(activity)
CC(Cn1cnc2c1c(=O)n(C)c(=O)n2C)OC(=O)Nc1ccccc1 (centres undefined)	0.6

System: MCF7
Assay: Antiproliferative activity against human MCF7 cells assessed as cell viability at 200 uM after 72 hrs by MTT assay
Type: functional
Details: MCF7, 72 h, read-out: Activity
Summary of the method: (§1)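 MTT viability assay in CCRF-CEM and MCF-7 cells after 72 h exposure at 25, 50, 100 and 200 µM. Results are relative to control cells without inhibitor in 0.5% DMSO. Done in triplicate; values are means ± SD of three independent experiments.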

SMILES	viability at 200 µM
CC(Cn1cnc2c1c(=O)n(C)c(=O)n2C)OC(=O)Nc1ccccc1 (centres undefined)	81%

System: Candida albicans
Assay: Growth inhibition of Candida albicans ATCC 90028 at 2 ug/ml incubated for 18 hrs at 35 degC by broth microdilution method relative to control
Type: functional
Details: ATCC 90028, 18 h, read-out: GI

SMILES	inhibition of growth at 2 µg/mL
CC(Cn1cnc2c1c(=O)n(C)c(=O)n2C)OC(=O)Nc1ccccc1 (centres undefined)	100%

System: Candida albicans
Assay: Growth inhibition of Candida albicans ATCC 90028 at 8 ug/ml incubated for 4 hrs at 35 degC by broth microdilution method relative to control
Type: functional
Details: ATCC 90028, 4 h, read-out: GI

SMILES	inhibition of growth at 8 µg/mL
CC(Cn1cnc2c1c(=O)n(C)c(=O)n2C)OC(=O)Nc1ccccc1 (centres undefined)	99.2%

System: Candida albicans
Assay: Growth inhibition of Candida albicans ATCC 90028 at 4 ug/ml incubated for 18 hrs at 35 degC by broth microdilution method relative to control
Type: functional
Details: ATCC 90028, 18 h, read-out: GI

SMILES	inhibition of growth at 4 µg/mL
CC(Cn1cnc2c1c(=O)n(C)c(=O)n2C)OC(=O)Nc1ccccc1 (centres undefined)	99.7%

System: Candida albicans
Assay: Growth inhibition of Candida albicans ATCC 90028 at 0.5 ug/ml incubated for 4 hrs at 35 degC by broth microdilution method relative to control
Type: functional
Details: ATCC 90028, 4 h, read-out: GI

SMILES	inhibition of growth at 0.5 µg/mL
CC(Cn1cnc2c1c(=O)n(C)c(=O)n2C)OC(=O)Nc1ccccc1 (centres undefined)	99.2%

System: MCF7
Assay: Antiproliferative activity against human MCF7 cells assessed as cell viability at 100 uM after 72 hrs by MTT assay
Type: functional
Details: MCF7, 72 h, read-out: Activity
Summary of the method: as §1

SMILES	viability at 100 µM
CC(Cn1cnc2c1c(=O)n(C)c(=O)n2C)OC(=O)Nc1ccccc1 (centres undefined)	84.7%

System: CCRF-CEM
Assay: Antiproliferative activity against human CCRF-CEM cells assessed as cell viability at 100 uM after 72 hrs by MTT assay
Type: functional
Details: read-out: Activity
Summary of the method: as §1

SMILES	viability at 100 µM
CC(Cn1cnc2c1c(=O)n(C)c(=O)n2C)OC(=O)Nc1ccccc1 (centres undefined)	53.5%

System: CCRF-CEM
Assay: Antiproliferative activity against human CCRF-CEM cells assessed as cell viability at 200 uM after 72 hrs by MTT assay
Type: functional
Details: read-out: Activity
Summary of the method: as §1

SMILES	viability at 200 µM
CC(Cn1cnc2c1c(=O)n(C)c(=O)n2C)OC(=O)Nc1ccccc1 (centres undefined)	38.5%

System: Candida albicans
Assay: Growth inhibition of Candida albicans ATCC 90028 at 0.0625 ug/ml incubated for 18 hrs at 35 degC by broth microdilution method relative to control
Type: functional
Details: ATCC 90028, 18 h, read-out: GI

SMILES	inhibition of growth at 0.0625 µg/mL
CC(Cn1cnc2c1c(=O)n(C)c(=O)n2C)OC(=O)Nc1ccccc1 (centres undefined)	100%

System: Candida albicans
Assay: Growth inhibition of Candida albicans ATCC 90028 at 0.125 ug/ml incubated for 4 hrs at 35 degC by broth microdilution method relative to control
Type: functional
Details: ATCC 90028, 4 h, read-out: GI

SMILES	inhibition of growth at 0.125 µg/mL
CC(Cn1cnc2c1c(=O)n(C)c(=O)n2C)OC(=O)Nc1ccccc1 (centres undefined)	99.3%

System: CCRF-CEM
Assay: Antiproliferative activity against human CCRF-CEM cells assessed as cell viability at 25 uM after 72 hrs by MTT assay
Type: functional
Details: read-out: Activity
Summary of the method: as §1

SMILES	viability at 25 µM
CC(Cn1cnc2c1c(=O)n(C)c(=O)n2C)OC(=O)Nc1ccccc1 (centres undefined)	78.9%

System: Candida albicans
Assay: Growth inhibition of Candida albicans ATCC 90028 at 8 ug/ml incubated for 48 hrs at 35 degC by broth microdilution method relative to control
Type: functional
Details: ATCC 90028, 48 h, read-out: GI

SMILES	inhibition of growth at 8 µg/mL
CC(Cn1cnc2c1c(=O)n(C)c(=O)n2C)OC(=O)Nc1ccccc1 (centres undefined)	99.2%

System: Candida albicans
Assay: Growth inhibition of Candida albicans ATCC 90028 at 16 ug/ml incubated for 48 hrs at 35 degC by broth microdilution method relative to control
Type: functional
Details: ATCC 90028, 48 h, read-out: GI

SMILES	inhibition of growth at 16 µg/mL
CC(Cn1cnc2c1c(=O)n(C)c(=O)n2C)OC(=O)Nc1ccccc1 (centres undefined)	99.1%

System: MCF7
Assay: Antiproliferative activity against human MCF7 cells assessed as cell viability at 25 uM after 72 hrs by MTT assay
Type: functional
Details: MCF7, 72 h, read-out: Activity
Summary of the method: as §1

SMILES	viability at 25 µM
CC(Cn1cnc2c1c(=O)n(C)c(=O)n2C)OC(=O)Nc1ccccc1 (centres undefined)	91.9%

System: Candida albicans
Assay: Growth inhibition of Candida albicans ATCC 90028 at 8 ug/ml incubated for 18 hrs at 35 degC by broth microdilution method relative to control
Type: functional
Details: ATCC 90028, 18 h, read-out: GI

SMILES	inhibition of growth at 8 µg/mL
CC(Cn1cnc2c1c(=O)n(C)c(=O)n2C)OC(=O)Nc1ccccc1 (centres undefined)	99.9%

System: Candida albicans
Assay: Growth inhibition of Candida albicans ATCC 90028 at 0.125 ug/ml incubated for 18 hrs at 35 degC by broth microdilution method relative to control
Type: functional
Details: ATCC 90028, 18 h, read-out: GI

SMILES	inhibition of growth at 0.125 µg/mL
CC(Cn1cnc2c1c(=O)n(C)c(=O)n2C)OC(=O)Nc1ccccc1 (centres undefined)	100%

System: Candida albicans
Assay: Growth inhibition of Candida albicans ATCC 90028 at 0.5 ug/ml incubated for 18 hrs at 35 degC by broth microdilution method relative to control
Type: functional
Details: ATCC 90028, 18 h, read-out: GI

SMILES	inhibition of growth at 0.5 µg/mL
CC(Cn1cnc2c1c(=O)n(C)c(=O)n2C)OC(=O)Nc1ccccc1 (centres undefined)	100%

System: Candida albicans
Assay: Growth inhibition of Candida albicans ATCC 90028 at 0.25 ug/ml incubated for 4 hrs at 35 degC by broth microdilution method relative to control
Type: functional
Details: ATCC 90028, 4 h, read-out: GI

SMILES	inhibition of growth at 0.25 µg/mL
CC(Cn1cnc2c1c(=O)n(C)c(=O)n2C)OC(=O)Nc1ccccc1 (centres undefined)	99.2%

System: Candida albicans
Assay: Growth inhibition of Candida albicans ATCC 90028 at 1 ug/ml incubated for 4 hrs at 35 degC by broth microdilution method relative to control
Type: functional
Details: ATCC 90028, 4 h, read-out: GI

SMILES	inhibition of growth at 1 µg/mL
CC(Cn1cnc2c1c(=O)n(C)c(=O)n2C)OC(=O)Nc1ccccc1 (centres undefined)	99.3%

System: CCRF-CEM
Assay: Antiproliferative activity against human CCRF-CEM cells assessed as cell viability at 50 uM after 72 hrs by MTT assay
Type: functional
Details: read-out: Activity
Summary of the method: as §1

SMILES	viability at 50 µM
CC(Cn1cnc2c1c(=O)n(C)c(=O)n2C)OC(=O)Nc1ccccc1 (centres undefined)	73.1%

System: MCF7
Assay: Antiproliferative activity against human MCF7 cells assessed as cell viability at 50 uM after 72 hrs by MTT assay
Type: functional
Details: MCF7, 72 h, read-out: Activity
Summary of the method: as §1

SMILES	viability at 50 µM
CC(Cn1cnc2c1c(=O)n(C)c(=O)n2C)OC(=O)Nc1ccccc1 (centres undefined)	83.6%

System: Candida albicans
Assay: Growth inhibition of Candida albicans ATCC 90028 at 0.25 ug/ml incubated for 18 hrs at 35 degC by broth microdilution method relative to control
Type: functional
Details: ATCC 90028, 18 h, read-out: GI

SMILES	inhibition of growth at 0.25 µg/mL
CC(Cn1cnc2c1c(=O)n(C)c(=O)n2C)OC(=O)Nc1ccccc1 (centres undefined)	100%

System: Candida albicans
Assay: Growth inhibition of Candida albicans ATCC 90028 at 16 ug/ml incubated for 18 hrs at 35 degC by broth microdilution method relative to control
Type: functional
Details: ATCC 90028, 18 h, read-out: GI

SMILES	inhibition of growth at 16 µg/mL
CC(Cn1cnc2c1c(=O)n(C)c(=O)n2C)OC(=O)Nc1ccccc1 (centres undefined)	100%

System: Candida albicans
Assay: Growth inhibition of Candida albicans ATCC 90028 at 0.0313 ug/ml incubated for 4 hrs at 35 degC by broth microdilution method relative to control
Type: functional
Details: ATCC 90028, 4 h, read-out: GI

SMILES	inhibition of growth at 0.0313 µg/mL
CC(Cn1cnc2c1c(=O)n(C)c(=O)n2C)OC(=O)Nc1ccccc1 (centres undefined)	99.4%

System: Candida albicans
Assay: Growth inhibition of Candida albicans ATCC 90028 at 0.0313 ug/ml incubated for 18 hrs at 35 degC by broth microdilution method relative to control
Type: functional
Details: ATCC 90028, 18 h, read-out: GI

SMILES	inhibition of growth at 0.0313 µg/mL
CC(Cn1cnc2c1c(=O)n(C)c(=O)n2C)OC(=O)Nc1ccccc1 (centres undefined)	100%

From ChEMBL document CHEMBL4229342, “Synthesis of novel proxyphylline derivatives with dual Anti-Candida albicans and anticancer activity” (Eur J Med Chem, 2018)
